Results gathered from unrelated publications.
Each line is one published result; the experiments were not run side by side.
Target: Tyrosine-protein kinase Fes/Fps (FES, Homo sapiens, UniProt P07332)

Structure (SMILES) | test | setting | remaining binding
CC1CCCN1c1nccc(-c2cnn3ncccc23)n1 (stereo not shown) | binding | 1 µM | 100%
C[C@@H](c1ccc(-n2cnc3c(N)ncnc32)cc1)N1CCc2nn(C)c(Cc3ccccc3)c2C1=O | binding, competition with immobilised ligand | 0.1 µM | 89%
Cc1c[nH]c2nccc(Oc3c(F)cc(Nc4cc(Cl)nc(N)n4)cc3F)c12 | cell-free assay, competition with immobilised ligand | 0.1 µM | 100%
O=C(NCCCN1CCOCC1)c1ccc(Nc2nccc(-c3cc4ccccc4s3)n2)cc1 | binding, competition with immobilised ligand | 1 µM | 85%
CN(C)c1nccc(-c2cnn3ncccc23)n1 | binding | 1 µM | 100%
O=C(c1ccc(Nc2ncc(Cl)c(-c3ccc(Cl)s3)n2)cc1)N1CCC(N2CCCC2)CC1 | binding, competition with immobilised ligand | 1 µM | 59%
COc1cc(-c2cn(C3CCc4c(F)cccc4N(CC(F)(F)F)C3=O)nn2)ccc1-n1cnc(C)c1 (stereo not shown) | cell-free assay, competition with immobilised ligand | 1 µM | 100%
C=CC(=O)N1CCC(C(=O)NCC(=O)N2CCN(c3nc(-c4cnc(N)nc4C(F)F)nc(N4CCOCC4)n3)CC2)CC1 | binding, competition with immobilised ligand | 1 µM | 100%
Nc1ncc2c(n1)-c1c([nH]c3ccc(C#CC4CC4)cc13)CCCC2 | binding, competition with immobilised ligand | 1 µM | 100%
Cc1cnc(Nc2ccc(C(=O)N3CCC(N4CCCC4)CC3)cc2)nc1-c1cc2ccccc2s1 | binding, competition with immobilised ligand | 1 µM | 52%
CS(=O)(=O)N1CCCC(NC(=O)[C@H](CCC2CCCCC2)NC(=O)c2ccc(CNc3ncnc4c3nnn4-c3ccccc3)cc2)C1 (stereo partly shown) | cell-free assay, competition with immobilised ligand | 0.1 µM | 87%
c1cnn2ncc(-c3ccnc(N4CCC45COC5)n3)c2c1 | binding | 1 µM | 95%
Cn1nc(C(=O)NCc2ccc(C(=O)O)cc2)cc1-c1ccc2[nH]ccc2c1 | cell-free assay, competition with immobilised ligand | 0.1 µM | 95%
COc1cnc(Nc2cccc(S(N)(=O)=O)c2)nc1N1CCN(c2ccccc2)C(=O)C1 | binding, competition with immobilised ligand | 1 µM | 100%
O=C(Nc1c[nH]nc1C(=O)NC1CCNCC1)c1cc(F)cc(F)c1 | binding, competition with immobilised ligand | 1 µM | 100%
N[C@H]1CCN(c2nccc(-c3cnn4ncccc34)n2)C1 | binding | 1 µM | 100%
Cc1nccc(COC(=O)N2C[C@@H]3[C@@H](CNC(=O)c4ccc5[nH]nnc5c4)[C@@H]3C2)n1 | cell-free assay, competition with immobilised ligand | 1 µM | 99%
COc1cnc(Nc2cccc(S(N)(=O)=O)c2)nc1N1CCN(c2ccccc2)CC1 | binding, competition with immobilised ligand | 1 µM | 100%
O=C(O)[C@H]1[C@H](Cn2nnc3ccccc3c2=O)CC[C@@H]1C(=O)c1ccc(OCCC2CCOCC2)cc1 | cell-free assay, competition with immobilised ligand | 1 µM | 100%
CN(c1nccc(-c2cnn3ncccc23)n1)C1CC1 | binding | 1 µM | 100%
CCS(=O)(=O)c1cc2cc(C[C@@](O)(CC(C)(C)c3ccc(F)cc3C(N)=O)C(F)(F)F)[nH]c2cn1 | cell-free assay, competition with immobilised ligand | 1 µM | 100%
C[C@H]1CCN(c2nccc(-c3cnn4ncccc34)n2)C1 | binding | 1 µM | 100%
